# Assay results from different studies.
# Technique: competition with immobilised ligand
# RPS6KA3 N-terminal kinase domain: Ribosomal protein S6 kinase alpha-3, N-terminal kinase domain (RPS6KA3, Homo sapiens, UniProt P51812)
# RPS6KA3 C-terminal kinase domain: Ribosomal protein S6 kinase alpha-3, C-terminal kinase domain (RPS6KA3, Homo sapiens, UniProt P51812)
SMILES,target,test,setting,remaining binding
c1cncc(-c2cccc(Nc3nccc(NC4CCCCC4)n3)c2)c1,RPS6KA3 N-terminal kinase domain,binding,10 µM,42%
O=C(Nc1c[nH]nc1C(=O)NC1CCNCC1)c1cc(F)cc(F)c1,RPS6KA3 C-terminal kinase domain,binding,1 µM,100%
N[C@H]1CCN(c2nccc(-c3cnn4ncccc34)n2)C1,RPS6KA3 N-terminal kinase domain,binding,1 µM,89%
Cc1nccc(COC(=O)N2C[C@@H]3[C@@H](CNC(=O)c4ccc5[nH]nnc5c4)[C@@H]3C2)n1,RPS6KA3 C-terminal kinase domain,cell-free assay,1 µM,86%
CCN1CCN(Cc2ccc(C(=O)Nc3ccc(C)c(Oc4ccc5c(c4)CC(=O)N5)c3)cc2C(F)(F)F)CC1,RPS6KA3 N-terminal kinase domain,binding,1 µM,100%
CN(C)c1ncc(F)c(-c2cnn3ncccc23)n1,RPS6KA3 C-terminal kinase domain,binding,1 µM,68%
O=C(NCCCN1CCOCC1)c1ccc(Nc2ncc(Cl)c(-c3ccc(Cl)s3)n2)cc1,RPS6KA3 C-terminal kinase domain,binding,1 µM,100%
N#Cc1ccccc1CSc1nnc2c(n1)[nH]c1ccccc12,RPS6KA3 N-terminal kinase domain,binding,10 µM,80%
O=C(c1ccc(Nc2ncc(Cl)c(-c3cc4ccccc4s3)n2)cc1)N1CCC(N2CCCC2)CC1,RPS6KA3 C-terminal kinase domain,binding,1 µM,77%
CN(CCCC(F)(F)F)c1nccc(-c2cnn3ncccc23)n1,RPS6KA3 C-terminal kinase domain,binding,1 µM,100%
Nc1ncc2c(n1)-c1c([nH]c3ccc(C#CC4CC4)cc13)CCCC2,RPS6KA3 N-terminal kinase domain,binding,1 µM,73%
CN(c1ccnc(CNc2nc(Nc3ccc4c(c3)CC(=O)N4)ncc2C(F)(F)F)n1)S(C)(=O)=O,RPS6KA3 N-terminal kinase domain,cell-free assay,1 µM,25%
F[C@@H]1CCN(c2nccc(-c3cnn4ncccc34)n2)C1,RPS6KA3 N-terminal kinase domain,binding,1 µM,100%
O=S(=O)(NC1CCC(c2cc(F)ccc2F)(S(=O)(=O)c2ccc(Cl)cc2)CC1)C(F)(F)F (stereo not shown),RPS6KA3 C-terminal kinase domain,cell-free assay,1 µM,83%
COc1cnc(Nc2cccc(S(N)(=O)=O)c2)nc1N1CCN(c2ccccc2)CC1,RPS6KA3 N-terminal kinase domain,binding,1 µM,89%
c1ccc(N2CCN(Cc3nc4ccccc4[nH]3)CC2)nc1,RPS6KA3 C-terminal kinase domain,binding,1 µM,100%
O=C(c1ccc(Nc2nccc(-c3cc4ccccc4s3)n2)cc1)N1CCC(N2CCCC2)CC1,RPS6KA3 C-terminal kinase domain,binding,1 µM,66%
COc1cnc(Nc2cccc(S(N)(=O)=O)c2)nc1N1CCN(c2ccccc2)C(=O)C1,RPS6KA3 C-terminal kinase domain,binding,1 µM,97%
Cc1c(NC(=O)c2cc(C(N)=O)nc3cc(F)ccc23)c(C(F)(F)F)nn1Cc1ccc(C(C)(C)C)cc1,RPS6KA3 N-terminal kinase domain,cell-free assay,1 µM,100%
FC(F)(F)Oc1cccc(-c2cnc3ccc(-c4ccncc4)nn23)c1,RPS6KA3 C-terminal kinase domain,binding,5 µM,69%
O=C(c1ccc(Nc2ncc(Cl)c(-c3ccc(Cl)s3)n2)cc1)N1CCC(N2CCCC2)CC1,RPS6KA3 N-terminal kinase domain,binding,1 µM,30%
CNC(=O)[C@@H]1CC[C@@H](n2c(-c3ccc4cnccc4c3)nc3ccc(C(=O)NCc4cccc(C(N)=O)c4)cc32)C1,RPS6KA3 C-terminal kinase domain,binding,1 µM,100%
Cc1cnc(Nc2ccc(C(=O)N3CCC(N4CCCC4)CC3)cc2)nc1-c1cc2ccccc2s1,RPS6KA3 N-terminal kinase domain,binding,1 µM,22%
C[C@H](NC(=O)c1cnc2n1[C@](C)(Cc1ccc(C#N)cc1)C(=O)N2c1cc(Cl)c(F)c(Cl)c1)C(=O)NC1(c2ccccn2)CC1,RPS6KA3 N-terminal kinase domain,cell-free assay,1 µM,100%
C[C@@H](c1ccc(-n2cnc3c(N)ncnc32)cc1)N1CCc2nn(C)c(Cc3ccccc3)c2C1=O,RPS6KA3 N-terminal kinase domain,binding,0.1 µM,56%
O=C(NCCCN1CCOCC1)c1ccc(Nc2nccc(-c3cc4ccccc4s3)n2)cc1,RPS6KA3 C-terminal kinase domain,binding,1 µM,73%
C[C@H]1CCN(c2nccc(-c3cnn4ncccc34)n2)C1,RPS6KA3 N-terminal kinase domain,binding,1 µM,78%
C=CC(=O)N1CCC(C(=O)NCC(=O)N2CCN(c3nc(-c4cnc(N)nc4C(F)F)nc(N4CCOCC4)n3)CC2)CC1,RPS6KA3 N-terminal kinase domain,binding,1 µM,85%
O=C(O)[C@H]1[C@H](Cn2nnc3ccccc3c2=O)CC[C@@H]1C(=O)c1ccc(OCCC2CCOCC2)cc1,RPS6KA3 N-terminal kinase domain,cell-free assay,1 µM,81%
O=C(NCC1CCOCC1)c1n[nH]cc1NC(=O)c1c(F)cccc1F,RPS6KA3 N-terminal kinase domain,binding,1 µM,78%
Cc1cnn2ncc(-c3ccnc(N(C)C)n3)c2c1,RPS6KA3 C-terminal kinase domain,binding,1 µM,100%
COc1ncc2cc3ccccc3nc2c1C#N,RPS6KA3 N-terminal kinase domain,cell-free assay,5 µM,89%
C[C@H](c1ccnc(Nc2nc3ccc(-c4cc(N(C)C)ncn4)cc3[nH]2)c1)N1CCN(C(=O)CC(F)(F)F)CC1,RPS6KA3 C-terminal kinase domain,cell-free assay,0.1 µM,100%
CN(C)c1nccc(-c2cnn3ncccc23)n1,RPS6KA3 N-terminal kinase domain,binding,1 µM,82%
